Results of several laboratories.
Compare with care: the assays were run in different laboratories.
Target: Muscarinic acetylcholine receptor M3 (CHRM3, Homo sapiens, UniProt P20309)
Concentration: 10 µM

`CCN(Cc1ccccc1C(F)(F)F)C(=O)C1CCN(S(=O)(=O)c2ccc3[nH]ncc3c2)CC1` gave an inhibition of 14% (ligand displacement, radioligand).
With `Ic1cccc2cnccc12` the inhibition was 5% (ligand displacement, radioligand).
`CCCNc1nc2ccccc2n1Cc1ccc(Cl)cc1` gave an inhibition of -39.7% (ligand displacement).
The inhibition of `O=C(Nc1ccc(S(=O)(=O)N2CCC(Cl)CC2)cc1)c1ccc([N+](=O)[O-])o1` is reported as 13% (ligand displacement, radioligand).
`O=C(c1ccc(F)cc1)N(Cc1ccccc1)C1CCCCC1` gave an inhibition of 17% (cell-free assay).
With `O=C1N=C(N2CCCCN2)S/C1=C\c1ccc(F)cc1O` the inhibition was less than 10% (ligand displacement, radioligand).
For `CCN(CC)c1ccc(C2Nc3ccc(C(=O)c4ccccc4)cc3NC3=C2C(=O)CC(C)(C)C3)cc1` (stereo not drawn), the inhibition was 43% (ligand displacement, radioligand).
With `Oc1cccc(Nc2nc(-c3ccc(F)cc3F)cs2)c1` the inhibition was -16.6% (cell-free assay).
With `N#Cc1cc(Cn2c(N3CCCC3)nc3ccccc32)ccc1F` the inhibition was -31.1% (ligand displacement).
